Source: ChEMBL document CHEMBL4196017, “Design, synthesis and identification of silicon-containing HCV NS5A inhibitors with pan-genotype activity” (Eur J Med Chem, 2018)

What was measured:
Mus musculus [1] = experiment: Toxicity in ICR mouse assessed as effect on food consumption at 150 mg/kg, po administered via gavage once daily for 14 days; assay type: organism-based; details: in vivo, 336 h
Method in brief: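 ICR mice, 5 male + 5 female per group, gavage once daily for 14 days, vehicle control; food intake recorded on day 1 of dosing and then twice weekly, with daily clinical observation.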

Mus musculus [2] = experiment: Toxicity in ICR mouse assessed as RBC count at 150 mg/kg, po administered via gavage once daily for 14 days (reference value: 9.04 +/- 0.8 10^12/L); assay type: organism-based; details: in vivo, 336 h
Method in brief: (§1)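 ICR mice, 5 males + 5 females per group, dosed by gavage once daily at 150 mg/kg (20 ml/kg) or vehicle for 14 days; killed after the 14th dose; blood from abdominal aorta under ether anaesthesia for hematology and clinical chemistry; mean ± SD, n = 10.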

Mus musculus [3] = experiment: Toxicity in ICR mouse assessed as platelet count at 150 mg/kg, po administered via gavage once daily for 14 days (reference value: 1260.3 +/- 137.87 10^9/L); assay type: organism-based; details: in vivo, 336 h
Method in brief: (§2)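 Haematology on abdominal aortic blood taken at necropsy under ether anaesthesia after 14 daily gavage doses (20 ml/kg) in ICR mice, 5 per sex per group, vehicle control. Parameters: WBC, RBC, haemoglobin, platelets, reticulocyte ratio and differential leukocyte counts; mean ± SD, n = 10.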

Mus musculus [4] = experiment: Toxicity in ICR mouse assessed as alanine aminotransferase level in serum at 150 mg/kg, po administered via gavage once daily for 14 days (reference value: 28.33 +/- 9.89 U/L); assay type: organism-based; details: in vivo, 336 h; method in brief: as §1
Mus musculus [5] = experiment: Toxicity in ICR mouse assessed as creatinine level in serum at 150 mg/kg, po administered via gavage once daily for 14 days (reference value: 25.22 +/- 3.42 umol/L); assay type: organism-based; details: in vivo, 336 h
Mus musculus [6] = experiment: Toxicity in ICR mouse assessed as kidney weight at 150 mg/kg, po administered via gavage once daily for 14 days (reference value: 1.51 +/- 0.211 g); assay type: organism-based; details: in vivo, 336 h
Mus musculus [7] = experiment: Toxicity in ICR mouse assessed as reticulocyte level in serum at 150 mg/kg, po administered via gavage once daily for 14 days (reference value: 4.73 +/- 0.56%); assay type: organism-based; details: in vivo, 336 h; method in brief: as §2
Mus musculus [8] = experiment: Toxicity in ICR mouse assessed as hemoglobin concentration at 150 mg/kg, po administered via gavage once daily for 14 days (reference value: 157.4 +/- 15.5 g/L); assay type: organism-based; details: in vivo, 336 h; method in brief: as §2
Mus musculus [9] = experiment: Toxicity in ICR mouse assessed as body weight at 150 mg/kg, po administered via gavage once daily for 14 days (reference value: 25.8 +/- 3.5 g); assay type: organism-based; details: in vivo, 336 h
Mus musculus [10] = experiment: Toxicity in ICR mouse assessed as WBC count at 150 mg/kg, po administered via gavage once daily for 14 days (reference value: 7.03 +/- 1.56 10^9/L); assay type: organism-based; details: in vivo, 336 h; method in brief: as §1
[11] = target: T1, Nonstructural protein 5A (Hepatitis C virus) (UniProt Q5L478); experiment: Potency index, ratio of ombitasvir IC50 to compound IC50 for inhibition of NS5A in HCV genotype 3a infected in human HuH7 replicon cells expressing HCV genotype 1b chimeric replicon; assay type: cell-based; details: Hepatitis C virus subtype 3a
T1 sequence (whole entry): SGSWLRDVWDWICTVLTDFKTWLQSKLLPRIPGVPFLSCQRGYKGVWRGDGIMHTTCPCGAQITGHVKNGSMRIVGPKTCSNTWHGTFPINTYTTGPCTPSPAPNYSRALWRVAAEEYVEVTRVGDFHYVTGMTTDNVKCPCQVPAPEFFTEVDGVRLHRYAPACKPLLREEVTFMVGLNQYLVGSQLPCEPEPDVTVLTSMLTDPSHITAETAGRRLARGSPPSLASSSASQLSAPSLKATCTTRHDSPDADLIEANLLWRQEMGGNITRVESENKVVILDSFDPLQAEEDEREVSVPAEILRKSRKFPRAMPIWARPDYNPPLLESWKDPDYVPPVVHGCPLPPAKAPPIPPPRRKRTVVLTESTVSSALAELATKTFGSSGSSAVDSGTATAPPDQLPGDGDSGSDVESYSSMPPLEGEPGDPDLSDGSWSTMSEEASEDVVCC

With CC[Si](CC)(CC)c1ccc(N2[C@H](c3ccc(NC(=O)[C@@H]4CCCN4C(=O)[C@@H](NC(=O)OC)C(C)C)cc3)CC[C@H]2c2ccc(NC(=O)[C@@H]3CCCN3C(=O)[C@@H](NC(=O)OC)C(C)C)cc2)cc1 the Activity (Mus musculus [1]) was “Non-Toxic”, the Activity (Mus musculus [2]) was 9 ×10¹² /L and the Activity (Mus musculus [3]) was 1263.4 ×10⁹ /L. For the same compound, the Activity (Mus musculus [4]) was 25.3 U/L, the Activity (Mus musculus [5]) was 23.2 µmol/L and the Activity (Mus musculus [6]) was 1.579 g. For the same compound, the Activity (Mus musculus [7]) was 3.88%, the Activity (Mus musculus [8]) was 154.6 g/L and the Activity (Mus musculus [9]) was 24 g. For the same compound, the Activity (Mus musculus [10]) was 6.2 ×10⁹ /L and the Ratio IC50 [11] was 8.6.
